From the RNAGym collection of RNA variant scans (doi:10.1126/science.aae0568)
This sample holds only a part of the variants without activity.

B1: tRNA (parent)
chain: GUUCCGUUGGCGUAAUGGUAACGCGUCUCCCUCCUAAGGAGAAGACUGCGGGUUCGAGUCCCGUACGGAACG

Variants of: B1
Assay: yeast fitness relative to wild type (ratio to wild type); higher = fitter; tRNA-Arg(CCU), competitive growth, 37 C, YPD
Outline: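 The tRNA-Arg(CCU) gene variants were made by chemical synthesis with a 3% per-site mutation rate at 69 sites and inserted at the native genomic locus of Saccharomyces cerevisiae. After pooling, the strains were competed in YPD at 37°C for 24 hours in six parallel replicates. Gene amplicons from the start population and each end population were read by 100-nucleotide paired-end sequencing, and Darwinian fitness relative to wild type was taken from genotype frequency changes. Genotypes needed ≥ 100 starting reads, and estimates < 0.5 were set to 0.5.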

Question: Which yeast fitness does the source give for GUUCCGUUGGAGUAAUGGUAACGCGUCUCCCUACUCAGGAGAAGACUGCGGGUUCGAGUCCCCUAGGGAACG [C11A C33A A36C G63C C66G] here?
Answer: 0.582

Question: Which yeast fitness does the source give for GUUCCGUUGGCGUAAUGGUAACGCGUCUCCUUCCUGAGGAGAAGACUGCGGGUUCGAGUCCCGUACGGAACG [C31U A36G] here?
Answer: 0.857

Question: With GUUCCGUUGGCGUAAUGGUAACGCGUCUCCCAGCUAAGGAGAAGACUGCGGGUUCGAGUCCCGUAUGGUACG [U32A C33G C66U A69U] as the variant, how does the yeast fitness read?
Answer: ≤ 0.5

Question: Which yeast fitness does the source give for GUUCCGUUGGCGUAGUGGUAACGCGUCUCCCUCCUAUGGAGAAGACUGCGGGUUUGAGUCCCGUACGGAACG [A15G A37U C55U] here?
Answer: 0.556

Question: Which yeast fitness does the source give for GUUCCGUUGGCGUAAUGGCAACGCGUCUCCCUCCUAAGGAGGAGACUGCGGGUUCGAGUCCCGUACGGAACG [U19C A42G] here?
Answer: 0.774

Question: For GUUCCGUUGGCGUAAUGGUAAGGCAUCUCCCUCCUAUGAAGAAGACAGCGGGUUCGAGUCCCGUACGGAACG [C22G G25A A37U G39A U47A], which yeast fitness is on record?
Answer: ≤ 0.5

Question: Which yeast fitness does the source give for GUUCCGUUGGCGUACUGGUAACGCGUCUACCUCCUAAGGAGAAGACUGCGGGUACGAGUCCCGUACGGAACG [A15C C29A U54A] here?
Answer: ≤ 0.5

Question: For GUUCCGUUGGCGUAAUGGUAGCGCGUCUCACUGCUAAGGAGAAGACCGCGGGUUCGAGACCCGUAUGGAACG [A21G C30A C33G U47C U59A C66U], which yeast fitness is on record?
Answer: ≤ 0.5

Question: Which yeast fitness does the source give for GUUCCGUUGGCGUAAUGGUAACGCGUCUCCCUCCUAAGGAGAAGUCUGCGGGUUCGAGUCCCCUUCGGAACG [A45U G63C A65U] here?
Answer: 0.727

Question: Which yeast fitness does the source give for GUUCCGUUGGCGUAAUGGUGACGCGUCUCCCUCCUAAGGAGAAGACUGCGGGUUCGAGUCCCAUACGGAACG [A20G G63A] here?
Answer: 0.903

Question: Which yeast fitness does the source give for GUCCCGUUGGCGUAAUGGUAACGCGUCUCCUUCCUAAGGAGAAGACUGCGGGUUCGAGGCCCGUACGGAACG [U3C C31U U59G] here?
Answer: 0.579

Question: Which yeast fitness does the source give for GUUCUGUUGGCGUAAUGGUAACGCGUCUCGCUCCUAAGGAGAAGACUGCGCGUUCUAGUCCCGUACGGAACG [C5U C30G G51C G56U] here?
Answer: ≤ 0.5

Question: With GUUCCCUUGGCGGAAUGGUAAAGCGUCUCCCUCGUAAGGAGAAGACUGCGGGUUCGAGUCCAGUACGGAACG [G6C U13G C22A C34G C62A] as the variant, how does the yeast fitness read?
Answer: 0.59

Question: For GUUGCGUUGGCGUAAUGGUAACGCGUCUCCCUCCUAAGGAGUAGACUACGGGUUCGAGUCCCGUACGGAACG [C4G A42U G48A], which yeast fitness is on record?
Answer: 0.575

Question: Which yeast fitness does the source give for GUUGCGUUGGCGUAACGGUAACGCGUCUGCCUCCUUAGGAGAAGACUGCGGGUUCGAGUGCCGUACGGAACG [C4G U16C C29G A36U C60G] here?
Answer: ≤ 0.5

Question: Which yeast fitness does the source give for GUUGCGUUGGCGUAAUGGUAACGCGUCUCCCUCCUAAGGAGAAGACUGCGGGUGCGAGUCCAGUACGGAACG [C4G U54G C62A] here?
Answer: 0.579

Question: Which yeast fitness does the source give for GUUCCGUUGGCGUAAUGGUAAUGGGUCUCCCUCUUAGGGAGAAAACUGCGGGUUCGAGUCCCGUACGGAACG [C22U C24G C34U A37G G44A] here?
Answer: ≤ 0.5

Question: For GAUCCGUUGGCGUAAUGGUAAAGCGUCUCCCUCCUAAGGAGAAGACUGCGGGUUCGAGUCCCGUCCGGAACG [U2A C22A A65C], which yeast fitness is on record?
Answer: ≤ 0.5

Question: For GUUCCGGUGGCGUAAUGGUACCGCGCCUCCCUCCUAAGGAGAACACUGCGGGUUCGAGUCCCGUACGGAACG [U7G A21C U26C G44C], which yeast fitness is on record?
Answer: ≤ 0.5

Question: For GUUCCGUUGGCGUAAUGGUACCGUGUCUCCCACCUAAGGAGAAGACUGCGGGUUCGAGUCUCGUACGGAACG [A21C C24U U32A C61U], which yeast fitness is on record?
Answer: ≤ 0.5

Question: With GUUCCGUCGGCGUAUUGGUAACGCAUCUCCCUCGUAAGGAGAAGACUGCGGGUACGAGUCCCGUACGGAACG [U8C A15U G25A C34G U54A] as the variant, how does the yeast fitness read?
Answer: ≤ 0.5

Question: Which yeast fitness does the source give for GUUCCGUUGGCGUAAUAGUAACGCGUCUCCCUCCGAAGGAGAAGACUCCGGGUUCGAGUCCCGUACCGAACG [G17A U35G G48C G67C] here?
Answer: 0.558

Question: Which yeast fitness does the source give for GUUCCGUUGGCGUAAUGGUGACGCGUCUCCCUCCUAAGGAGAAGACUGCGGAUUCGAGUCCCGUACGGAACG [A20G G52A] here?
Answer: 0.664

Question: For GUUCCAUUGGCGUAAUGGUAACGCGUCUCAUUCCUAAGGAGAAGCCUGCGGGUUGGAGUCCCGUACGGAACG [G6A C30A C31U A45C C55G], which yeast fitness is on record?
Answer: ≤ 0.5

Question: Which yeast fitness does the source give for GCUGCGUUGGCGUAAUGGUAAUGCGUCUCACUCCUAAGGAGAAGACUGCGGGUUCGAGUCCCGUACGGAACG [U2C C4G C22U C30A] here?
Answer: ≤ 0.5

Question: With GUUCCGUUGGCGUAAUGGUAACCCGUUUCCCUCCUAAGGAGAAGGCUGCGGAUUCGAAUCCCGUACGGAACG [G23C C27U A45G G52A G58A] as the variant, how does the yeast fitness read?
Answer: ≤ 0.5

Question: For GUUCCGUUGGCGUAGAGGUAACGCGUCUCCCUCCUAAGGAGAAGACUGCGGGUUCGAGUCCCGUACGGAACG [A15G U16A], which yeast fitness is on record?
Answer: 0.919

Question: For GUUCCGUUGGCGUAAUGGUAACGCGUCUCCCCCCUAAGGAGAAAACUGCGGGUUCGAGUCCCGUACGGUACG [U32C G44A A69U], which yeast fitness is on record?
Answer: 1.05

Question: For GCUCCGUUGGCGUAAUGGUAACGCGUCUCCCUCCUAAGAAGAAGACUGCGGGUUCGAGUCCCGUACGGAACG [U2C G39A], which yeast fitness is on record?
Answer: 0.884

Question: For GUUCCGUUGGCGUAAUGGUAACGCGUCUCCCUCCUAAGGAGAAGACUGCGAGCUCGAGUCCCGUACGGAACG [G51A U53C], which yeast fitness is on record?
Answer: 0.745

Question: For GUUCCGUUGGCGUAAUGGUACCGCGGCUCCCUCUUAAGGGGAAGACUGCGAGUUCGAGUCCCGUACGGAACG [A21C U26G C34U A40G G51A], which yeast fitness is on record?
Answer: 0.529

Question: For GUUCCGGUGGCGUAAUGGUAACGCGUCUCCCUCCUAAGGAGAAGACUGCGGAUUCGAGUCCCGUACGGAACG [U7G G52A], which yeast fitness is on record?
Answer: 0.723

Question: For GUUACGUUAGCGUAAUGGUAAAGCGUGUCCCUCCUAAGGAGAAGACUGCGGGAUCGAGUCCCGUGCGGAACG [C4A G9A C22A C27G U53A A65G], which yeast fitness is on record?
Answer: ≤ 0.5

Question: Which yeast fitness does the source give for GUUUCGUUGGCGUAAUGGUAACGCAUCUCCCUCCUAAGGAGAAGACUGCGGGUUCGAGUCCCGUACGGAACG [C4U G25A] here?
Answer: 0.895

Question: For GUUCCGUUGGCGUAAUGGUUACGCGUCUGCCUCCUAAGGAGAAGACUGCGGGUUCGAGUCCCGUACGGAACG [A20U C29G], which yeast fitness is on record?
Answer: 0.721

Question: For GUUCCGUUGGCGUAAUGGUAACGCGUUUCCCUCCUAAGGAGCAGACUGCGGGUUCGAGUCCCGUACGGAACG [C27U A42C], which yeast fitness is on record?
Answer: 0.997

Question: For GUUCCGCUCGCGUAAUGGUAACGCGUCUCCCUCCUAAGGAAAAGACUGCGGGUUCGAGUCCCGUACGGAACG [U7C G9C G41A], which yeast fitness is on record?
Answer: ≤ 0.5

Question: For GUUCUGUUGGCGUAAUGGUAAGGCGGCUCCCUCCUAAGGAGCAGACUGCGAGUUCGAGUCCCGUACGGAACG [C5U C22G U26G A42C G51A], which yeast fitness is on record?
Answer: 0.537
